Screening data (PubChem)
NR1D1 modulator – modulators of human Rev-erb alpha DNA binding. AID 1259318. activity, % at 10 µM. Rev-erbα–FITC-DNA binding, fluorescence polarization, 90 min. 0.79% of 370,000 active;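 active = activity above about 14%, limit read from the data; passing the limit was not always enough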
Target sequence (P20393 whole entry, looked up): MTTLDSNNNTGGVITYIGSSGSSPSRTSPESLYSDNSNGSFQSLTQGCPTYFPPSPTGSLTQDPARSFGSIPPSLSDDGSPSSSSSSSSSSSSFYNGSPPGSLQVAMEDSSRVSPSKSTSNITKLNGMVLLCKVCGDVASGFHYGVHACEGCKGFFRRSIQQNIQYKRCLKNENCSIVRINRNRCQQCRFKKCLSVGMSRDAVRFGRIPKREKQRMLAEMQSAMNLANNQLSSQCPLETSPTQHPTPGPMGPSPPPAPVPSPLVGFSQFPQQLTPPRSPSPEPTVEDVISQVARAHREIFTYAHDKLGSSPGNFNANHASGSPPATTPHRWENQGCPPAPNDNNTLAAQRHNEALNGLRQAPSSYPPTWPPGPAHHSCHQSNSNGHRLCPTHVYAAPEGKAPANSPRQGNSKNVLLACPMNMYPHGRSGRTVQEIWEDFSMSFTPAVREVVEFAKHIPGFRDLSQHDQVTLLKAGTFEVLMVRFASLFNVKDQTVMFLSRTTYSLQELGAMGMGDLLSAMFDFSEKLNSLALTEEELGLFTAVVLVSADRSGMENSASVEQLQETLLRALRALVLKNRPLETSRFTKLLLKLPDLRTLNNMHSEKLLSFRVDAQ
NR2E3 ag-1 – NR2E3 (human) agonism; Q9Y5X4; GST-NR2E3/biotin-RetCOR TR-FRET, 1536-well; inhibition of corepressor binding, % at 4.78 µM; 0.12% of 320,000 active; AID 2300;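 active = percent inhibition above the cutoff of mean plus 3 SD of all tested compounds, set per screening campaign, cut at about 20% in these data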
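Assay system: NR2E3–RetCOR corepressor complex. Quantity: 1.35 nM GST-NR2E3. Buffer or medium: pH 7.5 Tris-based buffer. Reagent: biotinylated RetCOR corepressor at 7 nM final. Schedule: 5 h at 4 °C. Detection: TR-FRET, emission read at 617 and 671 nm. Replicates: one well per compound, singlicate testing.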
NR2E3 ag-2 – activates human NR2E3 receptor. 0.35% of 360,000 active. CHO-S Gal4-NCOR/VP16-NR2E3 two-hybrid, luciferase. inhibition of corepressor binding, % at 3.98 µM. Q9Y5X4;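 active = inhibition above the mean of all tested compounds plus 3 SD, cut at about 70% in these data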;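 also: higher means lower luciferase signal from less NR2E3 corepressor binding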
PG9 binder – binds the HIV-1 gp120 antibody PG9. TR-FRET gp120-PG9 antibody binding. inhibition, % at 6.7 µM. 0.43% of 360,000 active. AID 624416; in the data active = inhibition above about 8.5%
NR1D1 mod conf – Rev-erb alpha (human) modulation, hit confirmation | shares compounds with NR1D1 modulator | Rev-erb alpha FITC-DNA binding, fluorescence polarization, 90 min | activation, % at 25 µM | 61% of 3,000 active;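 active = activation at or above a set limit, or at least 3 SD above the negative control mean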
A number is an active result. Only some compounds are listed: those with a hit (about 1.4% of all), similar ones and a draw of the others.

What do the screens show for `COc1cc(C=O)c(Br)cc1OCc1ccc(C)cc1`?
NR1D1 modulator: 18.2; NR2E3 ag-1: inactive; NR2E3 ag-2: inactive; PG9 binder: inactive; NR1D1 mod conf: inactive

Results for O=C(Cn1c(=O)c(=O)n(Cc2ccccc2)c2ccc(Cl)cc21)Nc1ccc(F)cc1F ?
NR1D1 modulator: 29; NR2E3 ag-1: inactive; NR2E3 ag-2: inactive; PG9 binder: inactive; NR1D1 mod conf: inactive

Results for CCOC(=O)Cn1c(=NC(=O)C2CC2)sc2c(C)cc(C)cc21 ?
NR1D1 modulator: 17.9; NR2E3 ag-1: inactive; NR2E3 ag-2: inactive; PG9 binder: 21.4; NR1D1 mod conf: inactive

How did Cc1[nH]c2ccccc2c1/C=N/Nc1ccc([N+](=O)[O-])cc1 do in these assays?
NR1D1 modulator: 22; NR2E3 ag-1: inactive; NR2E3 ag-2: inactive; PG9 binder: inactive; NR1D1 mod conf: inactive

What do the screens show for `Cc1cccc(C(=O)Nc2ccc(N3CCN(c4ccc(C(F)(F)F)cn4)CC3)nc2)c1`?
NR1D1 modulator: 65.4; NR2E3 ag-1: inactive; NR2E3 ag-2: inactive; PG9 binder: inactive; NR1D1 mod conf: inactive

How did COc1cc(/C=C2\SC(=S)N(NC(=O)c3ccccc3O)C2=O)ccc1O do in these assays?
NR1D1 modulator: inactive; NR2E3 ag-1: inactive; NR2E3 ag-2: inactive; PG9 binder: inactive

What do the screens show for `O=C(/C=C\Nc1ccc2c(c1)OCO2)c1ccccn1`?
NR1D1 modulator: 28; NR2E3 ag-1: inactive; NR2E3 ag-2: inactive; PG9 binder: inactive; NR1D1 mod conf: inactive

Results for O=C(NC1CCCCN(Cc2cccc(C(F)(F)F)c2)C1=O)c1cccc([N+](=O)[O-])c1 (stereo not drawn) ?
NR1D1 modulator: inactive

How did COC(=O)[C@@]12CCCCC3=C1N(CCC3)C(=O)[C@H]2CC(=O)N1CCN(C(=O)C2CC2)CC1 do in these assays?
NR1D1 modulator: inactive

How did CCOC(=O)O[C@H](C)OC(=O)C1N2C(=O)[C@H](NC(=O)C(N)c3ccccc3)C2SC1(C)C (stereo partly drawn) do in these assays?
NR1D1 modulator: inactive

What do the screens show for `Cc1ccccc1C(=O)Nc1ccc(C(=O)N2CCC[C@@H](O)c3cc(Cl)ccc32)c(C)c1`?
NR1D1 modulator: inactive

What do the screens show for `CC(=O)NS(=O)(=O)c1ccc(NC(=O)c2ccccc2C(=O)O)cc1`?
NR1D1 modulator: inactive

Results for COc1ccc(CNC(=O)COC(=O)c2cc(-c3ccc(Cl)s3)nc3ccccc23)cc1 ?
NR1D1 modulator: 121; NR2E3 ag-1: inactive; NR2E3 ag-2: inactive; PG9 binder: inactive; NR1D1 mod conf: 61

How did CSc1nc2cc(C)nn2c(-c2ccc(C(C)(C)C)cc2)c1C#N do in these assays?
NR1D1 modulator: 44; NR2E3 ag-1: inactive; NR2E3 ag-2: inactive; PG9 binder: inactive; NR1D1 mod conf: inactive

What do the screens show for `Cn1nnnc1Sc1ncnc2scc(-c3cnc(N)nc3)c12`?
NR1D1 modulator: inactive

What do the screens show for `Cc1nn(-c2ccccc2)c(C)c1NC(=O)COC(=O)c1cc(Br)ccc1O`?
NR1D1 modulator: 31.3; NR2E3 ag-1: inactive; NR2E3 ag-2: inactive; PG9 binder: inactive; NR1D1 mod conf: inactive

What do the screens show for `CCOc1ccc(C(=O)Nc2ccc(NC(=O)c3ccco3)c(Cl)c2)cc1Cl`?
NR1D1 modulator: inactive; NR2E3 ag-1: inactive; NR2E3 ag-2: inactive; PG9 binder: inactive

Results for CC(=O)c1cn(CC(=O)Nc2ccc(C)c(C)c2)c2ccccc12 ?
NR1D1 modulator: inactive; NR2E3 ag-1: inactive; NR2E3 ag-2: inactive; PG9 binder: inactive

What do the screens show for `Cc1c(C(=O)NCc2cccc([N+](=O)[O-])c2)sc(=O)n1Cc1ccc(C(C)C)cc1`?
NR1D1 modulator: inactive; NR2E3 ag-2: inactive; PG9 binder: inactive

How did CN1/C(=C/C(=O)c2ccc(Cl)cc2)Sc2cc3c(cc21)OCO3 do in these assays?
NR1D1 modulator: inactive; NR2E3 ag-1: inactive; NR2E3 ag-2: inactive; PG9 binder: inactive

Results for O=C(NCCCn1ccnc1)c1cc(-c2cccnc2)nc2ccc(Br)cc12 ?
NR1D1 modulator: inactive; NR2E3 ag-1: inactive; NR2E3 ag-2: inactive; PG9 binder: inactive
